LEDGF integ inh – blocks HIV-1 LEDGF/p75-dependent DNA integration; inhibition, % at 3.7 µM; actives 0.64% (n = 370,000); TR-FRET IN-LEDGF/p75 DNA integration, Eu/Cy5; AID 743269;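 active = inhibition above the screen-wide mean plus 3 SD, cut at about 13% in these data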;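 also: signal is the Cy5 over europium emission ratio at 671 and 618 nm; 0% = plate median of compound wells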
UHRF1 binding – human UHRF1 methylated DNA binding inhibitors | Q96T88 | actives 0.75% (n = 370,000) | UHRF1 binding to methylated oligo, TR-FRET | inhibition, % at 4.4 µM; in the data active = inhibition above about 21%;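 also: UHRF1 SRA domain binding a hemimethylated CpG hairpin DNA probe; 0% = median of test compound wells and 100% = reference inhibitor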
Tn7 DDE FP – DD(E)-Tn7 binding inhibition, primary FP screen; FP displacement of FITC-Tn7 peptide from fibrin DD(E); 0% = median of compound wells per plate; inhibition, % at 8.3 µM; actives 0.13% (n = 370,000);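 active = inhibition above the mean of compounds falling within the control limits plus 3 SD of them, cut at about 14% in these data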;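 also: 0% = plate median of compound wells and 100% = 10 µM Aha-Tn7 peptide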
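assay system = human clot-derived fibrin DD(E) complex | quantity = Fibrin-DD(E) at 2 µM final | timing = 10 min preincubation, 3 h with tracer, room temperature | signal = fluorescence polarization | measure = percent inhibition | benchmarks = high control wells with 10 µM unlabelled Aha-Tn7 peptide (full inhibition) | replicates = singlicate testing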
Tn6 DDE FP – DD(E)-Tn6 binding inhibition, primary FP screen. P02675. Fibrin DD(E) TRITC-Tn6 fluorescence polarization displacement. inhibition, % at 8.3 µM. actives 0.21% (n = 370,000). AID 720509;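 active = inhibition above a per-campaign cutoff: mean of compounds within control limits plus 3 SD, cut at about 15% in these data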;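 also: 0% = median of all compound wells on the plate and 100% = blocking peptide control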
TDP2 absorb – TDP2 (human) inhibition, absorbance primary screen; O95551; recombinant TDP2, T5PNP hydrolysis, p-nitrophenol absorbance 415 nm; inhibition, % at 12.8 µM; actives 0.34% (n = 370,000); AID 720702;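 active = inhibition above the mean of all tested compounds plus 3 SD, set per campaign, cut at about 25% in these data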;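 also: 0% = DMSO with enzyme and 100% = buffer with substrate but no TDP2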
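System: recombinant human TDP2 / Amount: 120 nM TDP2 per well / Also added: 5 mM T5PNP chromogenic substrate / Doses: 12.8 µM single point, 1% DMSO / Incubation: 2 h at 37 °C / Detection: p-Nitrophenol epi absorbance / Evaluation: % inhibition relative to enzyme-containing and enzyme-free wells / Repeats: singlicate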
MBD2 inh – blocks human MBD2 binding to methylated DNA. actives 0.31% (n = 370,000). inhibition, % at 4.4 µM. AID 686964. TR-FRET, MBD2 binding to methylated oligonucleotide; in the data active = inhibition above about 13%
Target sequence (Q9UBB5 whole entry, looked up): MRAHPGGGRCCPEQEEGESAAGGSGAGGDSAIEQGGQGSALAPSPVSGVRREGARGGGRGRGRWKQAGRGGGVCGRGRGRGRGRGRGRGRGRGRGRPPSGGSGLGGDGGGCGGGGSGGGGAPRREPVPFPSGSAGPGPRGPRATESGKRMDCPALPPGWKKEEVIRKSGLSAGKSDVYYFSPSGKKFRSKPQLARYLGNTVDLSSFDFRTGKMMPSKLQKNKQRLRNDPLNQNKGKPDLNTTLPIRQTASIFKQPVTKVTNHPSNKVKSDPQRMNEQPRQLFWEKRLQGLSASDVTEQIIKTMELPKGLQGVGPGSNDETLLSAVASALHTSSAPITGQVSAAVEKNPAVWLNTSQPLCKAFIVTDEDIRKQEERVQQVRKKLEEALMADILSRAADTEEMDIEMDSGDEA
* hit, by the source's call. Hits are enriched below; roughly 1.9% of the tested compounds scored in any of these assays.

SMILES | LEDGF integ inh | UHRF1 binding | Tn7 DDE FP | Tn6 DDE FP | TDP2 absorb | MBD2 inh
Cc1nc2ccc(C(=O)N3c4ccccc4CC3C)cc2s1 (centres undefined) | -2 | 23* | 0 | -1 | -3 | 5
Cn1c(COc2ccccc2)nnc1SCC(=O)Nc1ccc(S(=O)(=O)Nc2nccs2)cc1 | 0 | 1 | 3 | -4 | 15 | 1
O=C(CCc1ccc(O)c(O)c1)N/N=C/c1ccc2c(c1)OCO2 | 33* | 21* | 8 | -1 | 12 | 9
COc1cc(Cl)c(C)cc1NC(=O)c1ccc(S(C)(=O)=O)cc1 | 1 | 24* | 3 | -1 | -4 | 7
COc1cc(S(=O)(=O)N(Cc2cccnc2)Cc2cccc(OC)c2OC)ccc1-n1cnnn1 | -4 | 23* | -4 | 3 | 3 | 4
CN(C)c1ccc(C=c2c3ccccc3n3c2c2c([n+]3C)CCCC2)cc1 | -5 | 38* | 12 | 0 | 4 | 10
O=C(Nc1cccc([N+](=O)[O-])c1)NC1CCCCN(Cc2cccc(Cl)c2)C1=O (centres undefined) | -1 | 0 | -3 | -4 | -4 | -2
CC(C)CC(=O)Nc1cccc(C(C)O)c1 (centres undefined) | 4 | 21* | -5 | 3 | 1 | -2
COc1cc(C(=O)Nc2cccc3ncccc23)cc(OC)c1OC | 4 | 0 | 3 | -2 | -15 | 3
CN(C)c1nc(N/N=C/c2c[nH]c3ccccc23)nc(N2CCOCC2)n1 | 0 | -1 | -10 | -2 | 1 | 5
COc1cc2c(cc1OC)CN(c1nc(CN3CCCC3)nc3sc(C)c(C)c13)CC2 | -4 | 34* | 6 | -3 | 9 | 3
C=CCN1C(=O)c2n[nH]c(COC)c2C1c1ccc(C)cc1 (centres undefined) | -1 | 1 | -1 | -2 | -4 | 1
CC(=O)Nc1cc(Cl)c(N=Cc2ccc(O)cc2O)cc1Cl | 24* | 1 | -6 | 17* | -3 | -8
CS(=O)(=O)N(CC(=O)NCCc1ccccc1)c1cccc([N+](=O)[O-])c1 | 4 | -3 | 5 | 9 | -1 | 1
O=c1cc(CN2CCOCC2)c2cc(Cl)c(O)cc2o1 | 2 | 40* | -5 | -8 | -5 | 12
CC(=O)Nc1cccc(C(=O)/C=C/c2ccco2)c1 | 4 | 1 | 6 | -5 | 0 | 0
CCOc1ccccc1/C=C/c1onc(C)c1S(=O)(=O)N1CCC(C(=O)N(CC)CC)CC1 | -1 | 16 | 1 | -5 | -6 | 13*
O=C(NCc1ccco1)O[C@H]1CC[C@@]23CCCN2C(=O)CCC[C@H]3C1 | -2 | 1 | 1 | 0 | 4 | 1
CC(=O)[C@@]1(O)Cc2c(O)c3c(c(O)c2[C@H](O[C@H]2C[C@H](N)[C@H](O)[C@H](C)O2)C1)C(=O)c1ccccc1C3=O | 0 | 95* | 51* | 198* | 12 | 106*
CCOC(=O)N1CCC2(CC1)NCCc1c2[nH]c2ccccc12 | 0 | 25* | 6 | 2 | 4 | -3
COc1cc2c(c(OC)c1OC)[C@@]1(c3ccccc3)CCCCC[C@H]1[C@@H]2NC(=O)C(F)(F)F | 0 | -2 | 3 | -6 | 1 | -5
CCCNC(=O)N(C)C[C@@H]1Oc2cc(C#C[C@H](C)O)ccc2S(=O)(=O)N([C@H](C)CO)C[C@H]1C | 2 | 2 | 2 | -2 | 2 | 1
Cc1cc(C)c(N=Cc2c(O)n(-c3nccs3)c(=O)c3ccccc23)c(C)c1 | 0 | 27* | -3 | 4 | 8 | 6
COc1ccccc1Cc1c(-c2ccc(F)cc2)nc2c3ccccc3ccn12 | -1 | 6 | 5 | -6 | 4 | 4
C/C(=N\Nc1ccc(Cl)c(C(=O)O)c1)c1cc2ccccc2o1 | -2 | 31* | 4 | -1 | -5 | -3
SMILES | LEDGF integ inh | UHRF1 binding | Tn7 DDE FP | Tn6 DDE FP | TDP2 absorb | MBD2 inh
CC(C)(C)S(=O)(=O)N1C[C@H]2CC(=O)C(CCO)=C2[C@@H]1CCO | 3 | 1 | -1 | 2 | 2 | -4
COc1ccc(-c2cc(NC(=O)Cc3c(C)[nH]c4ccccc34)ccc2Nc2cccnc2)cc1OC | -4 | -3 | 4 | 6 | -3 | 0
CCCCSc1nc2c(cc1C#N)CCC2 | 1 | -5 | 2 | 8 | 8 | -6
O=C(NC(Cc1ccccc1)C(=O)O)/C(=C\c1ccc(Cl)cc1)NC(=O)c1ccccc1 (centres undefined) | -3 | 28* | -2 | -3 | -5 | -2
COCCN1CC(CNC(=O)c2cc(COc3ccc(C)c(C)c3)on2)CC1=O (centres undefined) | -1 | 21* | 3 | -4 | 8 | 7
O=C(NCc1ccccc1Cl)C1CCCN(c2ncccn2)C1 (centres undefined) | -1 | 1 | 2 | 7 | -6 | -3
O=C(COc1cccc(NC(=O)c2ccccc2)c1)c1ccccc1 | 5 | 27* | -5 | 7 | -8 | 8
Oc1ccc2[nH]cc(-c3cccs3)c2c1-c1ccccc1 | 2 | -2 | 1 | 5 | 2 | -8
Cc1ccc(/C=C2\SC(=S)N(CC3CCCO3)C2=O)o1 (centres undefined) | 9 | 0 | -4 | -9 | -2 | -2
C#CCN(C[C@@H]1[C@@H](OC(=O)NCc2ccc(OC)c(OC)c2)[C@@H](OC(=O)NCc2ccc(OC)c(OC)c2)CN(C(=O)OC(C)C)N1C(=O)OC(C)C)S(=O)(=O)c1ccc(C)cc1 | 52* | -4 | 10 | 1 | -1 | -1
Cc1ccc(CNC(=O)CN2C(C)CCCC2C)cc1 (centres undefined) | 4 | 49* | 2 | -1 | 14 | -2
O=c1[nH][nH]c2c1[C@@H](c1ccc(F)cc1)O[C@H](CCc1ccccc1)C2 | 3 | 29* | 7 | 0 | -3 | -6
CCCCNC(=O)O[C@H]1CC[C@@]23CCCN2C(=O)CCC[C@H]3[C@H]1C | -3 | 0 | 5 | 7 | -5 | 0
CCOC(=O)N(C)[C@H]1C[C@H]2c3[nH]c4c(-c5ccccc5)cccc4c3CCN2C(=O)[C@H]1[C@H](C)O | 1 | 1 | -2 | 8 | -6 | 1
CCCc1nc2c(Cl)cc(C(F)(F)F)cn2c1Cc1ccc(OC)cc1C | -1 | 22* | 6 | 7 | 3 | 6
O=C(/C=C/c1cccc(Br)c1)N1CCN(c2cccc(C(F)(F)F)c2)CC1 | 3 | 24* | -10 | 2 | -2 | 9
Cc1c(Br)c(=O)oc2c(Br)c(O)c(O)cc12 | -3 | 31* | 4 | -6 | -10 | 10
CCCCc1c(-c2ccccc2OC)ncn1CCc1cccc(F)c1 | 2 | 56* | 4 | 3 | -1 | 2
